# NPY1 pot ag: potentiates or activates human NPY-Y1 receptor | 220,000 compounds, 0.37% hits | activation, % at 3.6 µM | NPY-Y1 expressing cells, potentiator/agonist activation | P25929; in the data active = activation above about 33%, passing the limit was not always enough;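 note: cells stimulated with NPY at EC10 then isoproterenol at EC100; 0% = low agonist plus stimulus and 100% = saturating agonist plus stimulus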
# Target sequence (P25929 whole entry, looked up): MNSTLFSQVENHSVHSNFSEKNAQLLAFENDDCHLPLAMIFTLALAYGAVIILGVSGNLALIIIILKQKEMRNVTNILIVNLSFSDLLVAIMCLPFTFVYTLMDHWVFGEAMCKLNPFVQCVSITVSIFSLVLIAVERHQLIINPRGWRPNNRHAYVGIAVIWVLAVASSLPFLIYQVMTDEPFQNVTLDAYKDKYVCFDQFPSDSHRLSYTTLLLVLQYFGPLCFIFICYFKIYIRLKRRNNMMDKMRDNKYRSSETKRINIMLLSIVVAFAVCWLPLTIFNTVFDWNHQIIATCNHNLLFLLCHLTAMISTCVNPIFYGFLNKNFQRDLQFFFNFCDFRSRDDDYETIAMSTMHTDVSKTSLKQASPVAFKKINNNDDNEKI
# NPY-Y1 antag: blocks the human neuropeptide Y Y1 receptor | inhibition, % at 3.6 µM | HEK293-CNG Y1 cells, membrane potential fluorescence; NPY at EC95, then isoproterenol | P25929 | 200,000 compounds, 1% hits;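 active = inhibition above the campaign mean inhibition of all tested compounds plus 3 SD, cut at about 20% in these data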;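 note: 0% = DMSO wells given NPY plus isoproterenol and 100% = isoproterenol alone without NPY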
#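 material = HEK293 cells with Y1 receptor plus CNG channel | also added = NPY 25 nM then isoproterenol 1 µM plus Ro 20-1724 25 µM | schedule = dye 3 h, compound 60 min room temperature, stimulation 45 min | measured by = membrane potential fluorescence | benchmarks = high control isoproterenol alone, low control NPY with isoproterenol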
# NPY-Y2 antag: NPY-Y2 (human) receptor antagonism; AID 793; 140,000 compounds, 0.99% hits; P49146; inhibition, % at 2.7 µM; NPY-Y2 expressing cells, antagonist mode; in the data active = inhibition above about 17%;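 note: 0% = vehicle with agonist challenge and 100% = reference antagonist with challenge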
# RAM network inh: yeast RAM network inhibition | S. cerevisiae dse1pr::URA3 reporter, 5-FOA growth OD615, 2 d; analog-sensitive cbk1-as2 kinase mutant strain | 190,000 compounds, 1.8% hits | inhibition, % at 50 µM;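 active = inhibition above a set limit, 3 SD over mean compound inhibition, cut at about 8.4% in these data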;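 note: 0% = DMSO-only wells with no growth and 100% = 10 µM 1-NA-PP1 full growth; inhibition rescues growth on 5-FOA so higher OD means more RAM inhibition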
# WT yeast gro inh: growth inhibition of WT yeast, mitochondrial fusion screen | mitochondrial fusion phenotypic screen, WT strain | inhibition, % at 10 µM | 190,000 compounds, 2.1% hits | AID 1362; in the data active = inhibition above about 58%; tested in S. cerevisiae
# NPY-Y2 PAM-ag: potentiates or activates human NPY-Y2 receptor; P49146; cells expressing NPY-Y2, potentiator/agonist read-out; activation, % at 3.6 µM; 220,000 compounds, 0.45% hits; in the data active = activation above about 27%;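 note: cells stimulated with NPY near EC25 plus isoproterenol at EC100; 0% = vehicle plus submaximal agonist and 100% = vehicle plus saturating agonist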
# NPY-Y2 confirm: confirmation of human NPY-Y2 receptor potentiators or agonists; shares compounds with NPY-Y2 PAM-ag; cell-based NPY-Y2 potentiator/agonist assay; activation, % at 3.6 µM; 450 compounds, 20% hits; in the data active = activation above about 33%
# NPY-Y1 counter: counter-screen for NPY-Y2 potentiators or agonists: NPY-Y1 potentiators or agonists; 450 compounds, 20% hits; shares compounds with NPY-Y2 PAM-ag; activation, % at 3.6 µM; Y1 HEK293-CNG cells, membrane potential fluorescence; in the data active = activation above about 45%;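 note: cells stimulated with submaximal NPY then isoproterenol with phosphodiesterase inhibitor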
# NPY-Y1 ag 2: activates human NPY-Y1, counter-screen for NPY-Y2 potentiators; shares compounds with NPY-Y2 PAM-ag; HEK293 Y1-CNGC, membrane potential fluorescence, agonism; activation, % at 3.6 µM; 450 compounds, 37% hits;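 active = activation above the mean of DMSO-only control wells plus 3 SD, cut at about 18% in these data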;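 note: cells stimulated with 1 µM isoproterenol plus the PDE inhibitor Ro 20-1724; 0% = isoproterenol with DMSO and no NPY and 100% = 40 nM NPY; Y1 agonists lower the membrane potential dye signal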
# CNGC inhibitor: blocks CNG channel activity, counter-screen for NPY-Y2 potentiators | HEK293-CNG parental, isoproterenol cAMP, membrane potential fluorescence | inhibition, % at 3.6 µM | shares compounds with NPY-Y2 PAM-ag | 450 compounds, 32% hits;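 active = inhibition above the control-well mean plus 3 SD of those wells, cut at about 22% in these data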;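 note: 0% = DMSO with isoproterenol and 100% = DMSO without isoproterenol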
# Y2 agonist ctr: counter-screen for NPY-Y2 potentiators: agonists of human NPY-Y2; shares compounds with NPY-Y2 PAM-ag; HEK293 Y2/CNGC cells, membrane potential fluorescence, agonist mode; activation, % at 3.6 µM; 450 compounds, 56% hits; AID 1710;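 active = activation above the mean of solvent-only control wells plus 3 SD, cut at about 10% in these data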;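 note: cells stimulated by isoproterenol with no NPY added so direct agonism is tested; 0% = DMSO with isoproterenol alone and 100% = NPY at EC100 plus isoproterenol; agonism lowers probe fluorescence through less cAMP and CNG channel opening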
# The depositor's hits bear a star; . = no result given. Only some compounds are listed: those with a hit (about 4.9% of all), similar ones and a draw of the others.
SMILES,NPY1 pot ag,NPY-Y1 antag,NPY-Y2 antag,RAM network inh,WT yeast gro inh,NPY-Y2 PAM-ag,NPY-Y2 confirm,NPY-Y1 counter,NPY-Y1 ag 2,CNGC inhibitor,Y2 agonist ctr
COc1ccccc1NS(=O)(=O)c1cccc(NC(=O)Nc2ccc(Cl)cc2)c1,19,-9,.,4,9,31*,30,38,30*,32*,31*
CCCN1C2CCCC1CC(NC(=O)Nc1ccc(C(C)C)cc1)C2 (configuration not stated),14,-7,0,2,14,34*,22,30,19*,28*,24*
CN1CCC(Oc2ccc(Sc3ccccc3)cc2)CC1,-17,7,8,0,21,8,.,.,.,.,.
CCOc1cccc(-c2nnc(SCC(=O)Nc3cccc(OC)c3)n2N)c1,-21,2,1,0,-1,-10,.,.,.,.,.
COc1ccc(NC(=S)NC(NC(=O)c2cccc(Cl)c2)C(Cl)(Cl)Cl)c([N+](=O)[O-])c1 (configuration not stated),39,-9,-8,2,39,37*,22,33,20*,20,33*
O=C(O)c1nccnc1C(=O)Nc1ccc(Oc2c(Cl)cccc2Cl)nc1,12,.,.,.,.,73*,-3,-2,-12,-8,0
COCCn1c(-c2ccc(F)cc2)nc2oc3cc(OC)ccc3c(=O)c2c1=O,-8,.,.,.,.,-12,.,.,.,.,.
N#Cc1ccsc1NC(=O)c1ccc(Cl)c([N+](=O)[O-])c1,-8,.,.,.,.,51*,-8,-44,-33,-15,10
CCC(CC)COC(=O)C(C#N)c1nc2ccccc2nc1N1CCN(CC)CC1 (configuration not stated),26,-2,8,0,59,31*,52*,57*,33*,46*,64*
N=c1c(C(=O)NCc2ccc(F)cc2)cc2c(=O)n3ccccc3nc2n1Cc1ccco1,8,3,16,0,-3,6,.,.,.,.,.
CC(C)NCC#CCOc1ccc(Cl)cc1,13,6,.,3,18,0,.,.,.,.,.
CC(C)CC(NC(=O)c1ccc(Cl)cc1)C(=O)OCc1cc([N+](=O)[O-])cc2c1OCOC2 (configuration not stated),22,-8,2,1,7,28*,0,-2,-10,-3,18*
C/C(CC(=O)NC1C2CC3CC(C2)CC1C3)=N\NC(=O)Cc1cccs1 (configuration not stated),-3,3,4,2,13,0,.,.,.,.,.
O=C(O)CSc1nnnn1-c1ccc2c(c1)OCCO2,16,9,8,0,-5,-16,.,.,.,.,.
Cc1nc(C)c(C(=O)NCCC(c2ccccc2)c2ccccc2)o1,-3,-3,.,1,0,-9,.,.,.,.,.
S=C1NCN(CCc2ccccc2)CN1,6,.,.,.,.,73*,-1,-3,-5,3,5
O=C1Nc2ccccc2N=C(c2ccccc2)c2ccccc21,27,.,.,.,.,41*,6,19,9,14,-2
Cc1nc2ccc(S(=O)(=O)NC(C(=O)Nc3nc4ccc(Cl)cc4s3)C(C)C)cc2s1 (configuration not stated),24,-4,-2,7,3,30*,10,16,7,18,7
Cc1cccc(C(=O)NC2CCN(CC(=O)NCc3cccs3)CC2)c1,1,7,.,0,-8,0,.,.,.,.,.
O=C(/C=C/c1cccc([N+](=O)[O-])c1)c1cccs1,-2,2,9,3,10,-10,.,.,.,.,.
CCOc1ccc2noc3c2c1C(=O)c1ccccc1-3,5,3,3,-1,15,5,.,.,.,.,.
Cc1ccccc1Nc1c(-c2ccc(N3CCOCC3)cc2)nc2cnccn12,45,.,.,.,.,39*,68*,76*,52*,48*,68*
Cc1ccc(S(=O)(=O)CCC(=O)Nc2cccc([N+](=O)[O-])c2)cc1,-8,6,.,2,-5,-2,.,.,.,.,.
N#CC(C#N)=C(Nc1ccc(F)cc1)SCc1cccc(F)c1,4,8,3,3,53,37*,-4,-37,-25,-17,2
Cc1ccc(-n2ncc3c(NCc4ccc5c(c4)OCO5)ncnc32)c(C)c1,-3,-4,8,-1,25,-10,.,.,.,.,.
SMILES,NPY1 pot ag,NPY-Y1 antag,NPY-Y2 antag,RAM network inh,WT yeast gro inh,NPY-Y2 PAM-ag,NPY-Y2 confirm,NPY-Y1 counter,NPY-Y1 ag 2,CNGC inhibitor,Y2 agonist ctr
O=C(NCCCn1ccnc1)Nc1ccc(Cl)cc1,32,-2,-1,2,0,103*,5,10,0,7,11*
CC(C)c1ccc(NS(=O)(=O)c2ccc3[nH]cc(C(=O)N4CCC(C(N)=O)CC4)c(=O)c3c2)cc1,21,-11,-4,1,7,39*,16,32,18*,14,12*
Fc1ccc(Nc2nc(-c3cccnc3)cs2)cc1,33,-13,.,2,7,34*,35*,58*,59*,43*,43*
N#CC(C#N)=Cc1ccccc1OCc1ccccc1,17,.,.,.,.,2,.,.,.,.,.
Cc1cccc(C)c1NS(=O)(=O)c1ccc(NC(=O)c2ccc(Cl)c([N+](=O)[O-])c2)cc1,29,-11,-1,4,4,38*,35*,41,37*,29*,43*
CCCOc1ccc(CCC(=O)N/N=C/c2ccco2)cc1,8,.,.,.,.,100*,2,3,-5,1,6
CCOC(=O)N1CCN(CC(O)COCC2=CCC3CC2C3(C)C)CC1 (configuration not stated),17,-5,2,0,-3,43*,7,15,15,-1,-1
COCCNC(=O)CN1C(=O)CSc2cc(S(=O)(=O)N3CCCCCC3)ccc21,-11,1,1,.,19,97*,-2,-10,-14,0,-7
Cc1ccc2[nH]c(=O)c(CN(Cc3ccco3)C(=O)c3cccs3)cc2c1,-31,2,5,1,-13,9,.,.,.,.,.
c1ccc2c(-c3csc(-c4ccncc4)n3)c[nH]c2c1,34,-11,.,0,16,33*,28,53*,51*,39*,34*
O=C(CSc1nc2ccccc2n1-c1ccccc1)NCC1CCCO1 (configuration not stated),-29,-1,4,2,1,0,.,.,.,.,.
